The source of these data is ChEMBL document CHEMBL1141861, “Synthesis and in vitro anti-hepatitis B and C virus activities of ring-expanded ('fat') nucleobase analogues containing the imidazo[4,5-e][1,3]diazepine-4,8-dione ring system” (Bioorg Med Chem Lett, 2005).

Each structure is given as a SMILES string.

Experiment [1] has as its system HepG2. In words: Selectivity index (CC50/EC50) for inhibition of HBV replicative intermediate synthesis in human hepatoblastoma 2.2.15 cells. In kind it is functional. The method, boiled down: (§1)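 2.2.15 cells were dosed daily for nine days. CC50 is the neutral red uptake concentration causing a twofold reduction versus untreated cultures. EC50 is from blot hybridization of intracellular replicative intermediates or extracellular virion DNA, by linear regression. Index = CC50/EC50.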

Experiment [2] concerns Hepatitis B virus. Description: Inhibition of synthesis of extracellular virion DNA release in cultured human hepatoblastoma 2.2.15 cells. It is filed as functional, organism-based. To be noted: HepG2 2.2.15. The method, boiled down: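 Confluent 2.2.15 cells were dosed daily for nine days. Culture medium was collected daily, and extracellular virion HBV DNA was assayed on days 0, 3, 6 and 9 by blot hybridization using ³²P-labelled HBV-specific probes. EC50 and EC90 (50%/90% inhibition) came from linear regression on all treated cultures, with SD taken from the regression standard error.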

Experiment [3] concerns Hepatitis B virus. In words: Inhibition of synthesis of intracellular HBV DNA replicative intermediates in cultured human hepatoblastoma 2.2.15 cells. It is filed as functional, organism-based. To be noted: HepG2 2.2.15. The method, boiled down:
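2.2.15 cells were dosed daily for nine days and lysed 24 h after day 9. Intracellular HBV DNA replicative intermediates were measured by Southern/dot blot hybridization with ³²P-labelled HBV probes. EC50 and EC90 came from linear regression on combined treated-culture data, with SD from the regression standard error.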

The test system of experiment [4] is HepG2. In words: Cytotoxicity against human hepatoblastoma 2.2.15 cells. In kind it is functional. The method, boiled down:
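Confluent HBV-producing 2.2.15 cells received compound daily for nine days. Cytotoxicity was read by neutral red dye uptake. CC50 is the concentration giving a twofold drop in uptake from the mean of untreated cultures.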

Experiment [5] concerns HepG2. Description: Selectivity index (CC50/EC50) for inhibition of HBV virion DNA synthesis in human hepatoblastoma 2.2.15 cells. In kind it is functional. The method, boiled down:
as §1

Experiment [6] deals with Huh-7. Description: Cytotoxicity against Huh7ET cell line containg HCV replicon at 10 uM assessed by measuring the beta-actin RNA level relative to control. In kind it is functional, Homo sapiens. The method, boiled down: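 Huh7 ET HCV replicon (luciferase reporter) cells treated at 10 µM in the same primary screen. Cellular β-actin RNA level is used to compute cytotoxicity, expressed as % of control.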
Background: In antiviral work, replicon cells carry a viral genome segment that copies itself.

Experiment [7] deals with Huh-7. Description: Selectivity index (toxicity/antiviral activity). It is filed as functional. The method, boiled down: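 Huh7 ET HCV luciferase replicon cells, single 10 µM primary screen. Index is the ratio of β-actin RNA level (% control) to replicon-derived luciferase activity (% control).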
Another experiment deals with Hepatitis C virus. In words: Antiviral activity against HCV in Huh7 ETcell line at 10 uM assessed by measuring HCV-RNA-derived LUC activity relative to control. In kind it is functional, Hepacivirus hominis. The method, boiled down: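 Primary single-concentration screen (10 µM) in Huh7 ET cells carrying an HCV RNA replicon with a stable luciferase reporter. Replicon-derived luciferase activity serves as an indirect measure of HCV RNA and is expressed as % of control.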

Usually EC90 stands for the concentration at which the effect reaches the 90% level. High values mean a need for much substance, low ones an effect from little substance. By EC50 is commonly meant the concentration that produces a half-maximal response. By CC50 is commonly meant the concentration giving 50% cytotoxicity. Read a high CC50 as better tolerance by the cells.

Consider `Nc1ccn([C@@H]2CS[C@H](CO)O2)c(=O)n1` [LAMIVUDINE], for which the Selectivity index was found to be 8602 in the experiment on HepG2 [1] and 44979 in the experiment on HepG2 [5]. Further, the results for the EC90 with Hepatitis B virus [2] and in the experiment with Hepatitis B virus [3] were 0.151 µM and 0.648 µM, respectively. This compound also had an EC50 in the experiment with Hepatitis B virus [3] of 0.251 µM. In addition, in the experiment on HepG2 [4], the CC50 was found to be 2160 µM.

Take `CCCCCCCCCCCCCCCCNc1nc(=O)c2c(nc(Br)n2Cc2ccc(OC)cc2)c(=O)[nH]1`: the Activity with Huh-7 [6] is listed as 3%; with Hepatitis C virus, 70%. Also, the Selectivity index with Huh-7 [7] is recorded as 0.043.

Take `CCCCCCCCNc1nc(=O)c2c(nc(Br)n2Cc2ccc(OC)cc2)c(=O)[nH]1`: the results for the Activity in the experiment with Huh-7 [6] and in the experiment on Hepatitis C virus were 69% and 32%, respectively. The Selectivity index in the experiment with Huh-7 [7] came out at 2.155.

Take `NC(=O)c1ncn([C@@H]2O[C@H](CO)[C@@H](O)[C@H]2O)n1` [RIBAVIRIN]: the Activity with Huh-7 [6] is listed as 12%; in the experiment on Hepatitis C virus, 89%. For the same compound, the Selectivity index in the experiment on Huh-7 [7] is recorded as 0.42.

Regarding `CCCCCCCCCCCCNc1nc(=O)c2c(nc(Br)n2Cc2ccc(OC)cc2)c(=O)[nH]1`, the Activity with Huh-7 [6] and with Hepatitis C virus was 47% each time. This compound also returned a Selectivity index in the experiment on Huh-7 [7] of 1.

For the compound `CCCCCCCCCCCCCCNc1nc(=O)c2c(nc(Br)n2Cc2ccc(OC)cc2)c(=O)[nH]1`, the Activity with Huh-7 [6] is given as 34%; with Hepatitis C virus, 64%. Further, the Selectivity index with Huh-7 [7] amounted to 0.532.

Consider `CCCCCCCCNc1nc(=O)c2c(nc(Br)n2Cc2ccccc2)c(=O)[nH]1`, for which the Activity in the experiment on Huh-7 [6] came out at 83%; with Hepatitis C virus, 78%. Also, the values for the Selectivity index with Huh-7 [7], in the experiment on HepG2 [1] and in the experiment with HepG2 [5] were 1.06, 34 and 168, respectively. Also, the figures for the half-maximal effective concentration (EC50) in the experiment on Hepatitis B virus [2] and in the experiment with Hepatitis B virus [3] were 1.7 µM and 8.4 µM, respectively. The concentration for an effect of 90% (EC90) with Hepatitis B virus [2] was determined as 6.9 µM; in the experiment on Hepatitis B virus [3] it was 28 µM. Also, the CC50 in the experiment with HepG2 [4] is 286 µM.

With `COc1ccc(Cn2c(Br)nc3c(=O)nc(NCc4ccccc4)[nH]c(=O)c32)cc1`, the Activity in the experiment on Huh-7 [6] is 69%; in the experiment on Hepatitis C virus, 55%. Besides, in the experiment on Huh-7 [7], the Selectivity index came to 1.255.

As for `CCNc1nc(=O)c2c(nc(Br)n2Cc2ccc(OC)cc2)c(=O)[nH]1`, the Activity is recorded as 65% with Huh-7 [6] and 34% in the experiment with Hepatitis C virus. The same compound yielded a Selectivity index in the experiment with Huh-7 [7] of 1.912.

For `CNc1nc(=O)c2c(nc(Br)n2Cc2ccc(OC)cc2)c(=O)[nH]1`, the figures for the Activity with Huh-7 [6] and in the experiment with Hepatitis C virus were 48% and 33%, respectively. The Selectivity index in the experiment on Huh-7 [7] is recorded as 1.453.

Turning to `CCCCCCCCNc1nc(=O)c2c(nc(Br)n2COCc2ccccc2)c(=O)[nH]1`, the values for the Activity in the experiment with Huh-7 [6] and in the experiment with Hepatitis C virus were 61% and 29%, respectively. Further, the Selectivity index with Huh-7 [7] was 2.1.

Turning to `COc1ccc(Cn2c(Br)nc3c(=O)nc(N)[nH]c(=O)c32)cc1`, the Activity was 89% in the experiment on Huh-7 [6] and 62% with Hepatitis C virus. For the same compound, the Selectivity index in the experiment on Huh-7 [7] is recorded as 1.435.

In the case of `CCCCCCCCCCNc1nc(=O)c2c(nc(Br)n2Cc2ccc(OC)cc2)c(=O)[nH]1`, the results for the Activity in the experiment on Huh-7 [6] and in the experiment on Hepatitis C virus were 32% and 53%, respectively. Also, the Selectivity index with Huh-7 [7] turned out to be 0.604.
